One test has as its target cannabinoid CB1 receptor (Homo sapiens, UniProt P21554). The note with it: read-out: Ki, cannabinoid CB1 receptor, ref Huffman et al., cited from earlier work.
Test [1] has as its target T1, cannabinoid CB2 receptor (Homo sapiens, UniProt P34972). The following applies: read-out: Ki, cannabinoid CB2 receptor, ref Huffman et al., cited from earlier work.
The target of test [2] is T1, cannabinoid CB2 receptor. The note with it: read-out: EC50, cAMP accumulation screen; prior screen; ref Ogawa et al., 2017; cited from earlier work. For orientation: Changes in cAMP serve as a functional read-out for many G protein-coupled receptors.
For test [3], the target named is T1, cannabinoid CB2 receptor. As to the kind of experiment: Radioligand competition binding with [3H]CP55,940, CB2. A general note: In a radioligand displacement assay an active substance lowers the binding of a labelled ligand.
Test [4] deals with ERK1/2 phosphorylation (cannabinoid CB2 receptor-induced). Kind of test: ERK1/2 phosphorylation immunoblot in CB2-transfected HEK293 cells. The class given is cell-based. The note with it: 1.0 μM compound, 5 min; for ERK1/2 phosphorylation in the presence of PTX: 10 ng/ml PTX pretreatment 16 h; for ERK1/2 phosphorylation, fold increase above vehicle: without PTX. The procedure, abridged: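 HEK293 cells were transfected with CB2 DNA by Lipofectamine 2000, then pretreated 24 h later in DMEM with or without 10 ng/ml pertussis toxin for 16 h. They were exposed 5 min at 37°C to 1.0 µM test compound; vehicle was DMSO on CB2-transfected cells. Lysates were immunoblotted for phospho-p44/42 and phospho-MEK with chemiluminescent detection. Statistics: one-way ANOVA with Tukey test.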
In general terms: In western blotting, separated proteins are transferred to a membrane and probed.

Test [5] addresses T1, cannabinoid CB2 receptor. As to the kind of experiment: [35S]GTPγS binding stimulation. The class given is biochemical.
A further test concerns Jurkat cells. As to the kind of experiment: Jurkat cell proliferation. The format is cell-based, human. The note with it: 72 h; for Cell proliferation inhibition: Jurkat cells, relative to DMSO. Put shortly: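 Jurkat cells (T-lymphoblastic leukaemia, endogenous CB2) at passage 4–12 were grown in RPMI 1640 with 10% FBS and 1% antibiotic-antimycotic at 37°C and 5% CO2. Cells were plated at 10^5 cells/ml and given test compound in RPMI (DMSO vehicle) for 70 h. CellTiter 96 AQueous One was then added for 2 h and A490 read. Percent inhibition was taken relative to DMSO. Triplicate; mean ± S.E.M.; one-way ANOVA with Tukey.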

Where [6] appears, read: Homo sapiens, Jurkat, read-out: Cell proliferation inhibition.

Where two headings read alike, the source gives them in different places.

T1 sequence (P34972 whole entry): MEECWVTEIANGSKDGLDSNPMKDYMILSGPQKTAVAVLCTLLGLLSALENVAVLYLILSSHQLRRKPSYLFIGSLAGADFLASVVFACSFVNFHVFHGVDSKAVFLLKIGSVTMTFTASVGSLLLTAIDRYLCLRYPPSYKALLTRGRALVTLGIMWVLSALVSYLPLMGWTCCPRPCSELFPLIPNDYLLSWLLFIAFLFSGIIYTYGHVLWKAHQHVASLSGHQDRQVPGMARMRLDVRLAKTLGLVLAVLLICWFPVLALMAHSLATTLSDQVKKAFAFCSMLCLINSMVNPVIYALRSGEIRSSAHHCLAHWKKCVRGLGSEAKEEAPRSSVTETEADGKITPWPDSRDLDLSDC
cannabinoid CB1 receptor, sequence (P21554 whole entry): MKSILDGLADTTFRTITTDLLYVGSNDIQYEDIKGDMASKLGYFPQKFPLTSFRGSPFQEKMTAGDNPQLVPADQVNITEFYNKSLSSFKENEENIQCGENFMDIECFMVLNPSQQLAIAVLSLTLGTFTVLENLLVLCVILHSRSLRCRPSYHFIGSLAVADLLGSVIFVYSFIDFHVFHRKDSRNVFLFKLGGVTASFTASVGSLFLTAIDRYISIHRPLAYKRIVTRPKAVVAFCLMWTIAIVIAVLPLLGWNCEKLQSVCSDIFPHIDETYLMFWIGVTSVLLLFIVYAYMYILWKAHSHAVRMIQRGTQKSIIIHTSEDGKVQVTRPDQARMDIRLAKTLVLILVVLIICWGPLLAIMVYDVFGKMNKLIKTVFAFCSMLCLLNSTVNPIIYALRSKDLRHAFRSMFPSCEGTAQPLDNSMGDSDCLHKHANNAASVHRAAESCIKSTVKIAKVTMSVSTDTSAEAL

One may read the Ki as a measure of affinity in units of concentration, obtained from inhibition or displacement. For `CCCC(C)(C)c1ccc2c(c1)OC(C)(C)[C@@H]1CC=C(C)C[C@@H]21` [JWH-133], the Ki is 677 nM on cannabinoid CB1 receptor (1999) and 3.4 nM at cannabinoid CB2 receptor [1] (1999).
A word on the EC50: it is the concentration that produces a half-maximal response. As for `COC(=O)c1ccccc1NC(=O)CN(c1ccccc1OC)S(=O)(=O)c1ccc(C)cc1` [ABK6, benzoic acid, 2-[[2-[(2-methoxyphenyl)[(4-methylphenyl)sulfonyl]amino]acetyl]amino]-, methyl ester], the EC50 on cannabinoid CB2 receptor [2] is 2 nM. At cannabinoid CB2 receptor [3], this compound showed a Ki of 102 ± 7 nM. For the same compound, in test [4], the “ERK1/2 phosphorylation in the presence of PTX” value (shortened to “ERK1/2 phosphorylation … of PTX”) was “prevented by the addition of PTX” and the “ERK1/2 phosphorylation, fold increase above vehicle” value is “induce ERK1/2 phosphorylation”. Moreover, the EC50 at cannabinoid CB2 receptor [5] amounted to 13 ± 4 nM.
Turning to `CCCCCCC(C)(C)c1ccc2c(c1)OC(C)(C)[C@@H]1CC=C(CO)C[C@@H]21` [JWH-051], the Ki at cannabinoid CB1 receptor (1996) was 1.2 nM; at cannabinoid CB2 receptor [1] (1996), 0.032 nM.
As to `CCCCCCC(C)(C)c1ccc([C@@H]2C[C@H](O)CC[C@H]2CCCO)c(O)c1` [CP55,940, reference compound], the figures for the Cell proliferation inhibition with Jurkat cells (0.1 μM) and with Jurkat cells (10 μM) were 7±3% and 26±8%, respectively.
Turning to `CCOC(=O)c1ccccc1NC(=O)CN(c1cccc(C)c1C)S(=O)(=O)c1ccccc1` [ABK5, ethyl 2-(2-(N-(2,3-dimethylphenyl)phenylsulfonamido)acetamido)benzoate], in test [4], the “ERK1/2 phosphorylation … of PTX” value is “prevented by the addition of PTX” and the “ERK1/2 phosphorylation, fold increase above vehicle” value is given as “induce ERK1/2 phosphorylation”. Moreover, in the test with Jurkat cells (setting [6]), the inhibition at 0.1 µM is 15 ± 2% and the inhibition at 10 µM was 20 ± 1%.
Take `CCC(C(=O)Nc1sc2c(c1C(N)=O)CCCCCC2)c1ccccc1` (centres unmarked) [ABK7, 2-(2-phenylbutanamido)-4,5,6,7,8,9-hexahydrocycloocta[b]thiophene-3-carboxamide]: the EC50 on cannabinoid CB2 receptor [2] was 32 nM. The compound also yielded a Ki at cannabinoid CB2 receptor [3] of 317 ± 117 nM. For the same compound, in test [4], the “ERK1/2 phosphorylation … of PTX” value was “prevented by the addition of PTX” and the “ERK1/2 phosphorylation, fold increase above vehicle” value is on record as “induce ERK1/2 phosphorylation”. On cannabinoid CB2 receptor [5], this compound displayed an EC50 of 31 ± 14 nM.

The values above are taken from paper PMC6534466 (European journal of pharmacology, 2019).
